From ChEMBL document CHEMBL5344415, “Synthesis and Characterization of Phenylalanine Amides Active against Mycobacterium abscessus and Other Mycobacteria” (J Med Chem, 2023)
≈ marks a conversion by molar mass, not a printed value.

Legend:
A-375 = experiment: Cytotoxicity against human A-375 cells assessed as reduction in cell viability incubated for 72 hrs by SRB assay; assay type: toxicity, cell-based
HT-29 = experiment: Cytotoxicity against human HT-29 cells assessed as reduction in cell viability incubated for 72 hrs by SRB assay; assay type: toxicity, cell-based
[1] = system: Mycolicibacterium smegmatis; experiment: Antibacterial activity against Mycobacterium smegmatis mc2 155 expressing tomato RFP assessed as bacterial growth inhibition incubated for 3 days in 7H9 medium by RFP fluorescence based broth microdilution method; assay type: functional; conditions: mc2 155, 72 h, time 3 day
Method in brief: (§1)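 Broth microdilution in 7H9 with 10 % ADS and 0.05 % Tween 80. Twofold nine-point dilution series. Inoculum 5 x 10⁵ cells/mL taken from a mid-log preculture. Incubation at 37 °C, 3 days for M. smegmatis and M. abscessus, 5 days for M. intracellulare. Read-out by RFP fluorescence (ex 544/em 590 nm). Controls were 1 % DMSO and 100 μM amikacin. MIC₉₀ from duplicates, averaged.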

HeLa = experiment: Cytotoxicity against human HeLa cells assessed as reduction in cell viability incubated for 72 hrs by SRB assay; assay type: toxicity, cell-based
[2] = system: Mycobacteroides abscessus; experiment: Antibacterial activity against Mycobacterium abscessus ATCC 19977 expressing tomato RFP infected in human THP-1 cells assessed as bacterial growth inhibition incubated for 4 days in RPMI medium by RFP fluorescence based assay; assay type: functional; conditions: ATCC 19977, 96 h, time 4 day
Method in brief: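 RFP M. abscessus washed, moved into RPMI, filtered through 5 µm and opsonised with 10 % human serum for 30 min. THP-1 cells infected at MOI 5:1 with PMA 40 ng/mL for 4 h at 37 °C, then washed. Infected cells (1x10⁵/well) given a ten-point twofold series. Incubated 4 days at 37 °C, 5 % CO₂. Cells PFA-fixed and DAPI-stained. RFP quantified by imaging. Controls were DMSO and 1.5 µM bedaquiline. Duplicate.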

[3] = system: Mycobacteroides abscessus; experiment: Antibacterial activity against Mycobacterium abscessus ATCC 19977 expressing tomato RFP assessed as bacterial growth inhibition incubated for 3 days in MHII medium by RFP fluorescence based broth microdilution method; assay type: functional; conditions: ATCC 19977, 72 h, time 3 day
Method in brief: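 Broth microdilution in MHII broth with 0.05 % Tween 80, against the RFP-expressing strain. Twofold nine-point dilution series. Inoculum 5 x 10⁵ cells/mL from a mid-log preculture. Incubated 3 days at 37 °C. Read-out by RFP fluorescence (ex 544/em 590 nm). Controls were 1 % DMSO and 100 μM amikacin. MIC₉₀ from duplicates, averaged.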

NIH3T3 = experiment: (§2) Cytotoxicity against mouse NIH3T3 cells assessed as reduction in cell viability incubated for 72 hrs by SRB assay; assay type: toxicity, cell-based; conditions: nih3t3
[4] = system: Mycobacteroides abscessus; experiment: Antibacterial activity against Mycobacterium abscessus Bamboo harboring inactive clarithromycin-sensitive erm41 C28 sequevar assessed as bacterial growth inhibition incubated for 3 days in 7H9 medium by optical density based method; assay type: functional; conditions: 72 h, time 3 day
MCF7 = experiment: Cytotoxicity against human MCF7 cells assessed as reduction in cell viability incubated for 72 hrs by SRB assay; assay type: toxicity, cell-based
[5] = system: Mycobacterium tuberculosis; experiment: Antibacterial activity against Mycobacterium tuberculosis H37Rv ATCC 27294 assessed as bacterial growth inhibition incubated for 7 days in 7H9 medium by optical density based microplate reader analysis; assay type: functional; conditions: H37Rv ATCC 27294, 168 h, time 7 day
Method in brief: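 Compounds serially diluted in flat-bottom 96-well plates. Mid-log culture mixed in to a final OD₆₀₀ of 0.05. Sealed plates incubated in humidified boxes at 37 °C for 7 days with shaking at 80 rpm. Turbidity read at 600 nm. MIC₉₀ taken from dose–response curves. Two biological replicates, averaged.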

[6] = system: Mycobacteroides abscessus; experiment: Antibacterial activity against Mycobacterium abscessus ATCC 19977 expressing tomato RFP assessed as bacterial growth inhibition incubated for 3 days in 7H9 medium by RFP fluorescence based broth microdilution method; assay type: functional; conditions: ATCC 19977, 72 h, time 3 day; method in brief: as §1
[7] = Kinetic solubility of compound in PBS at 0.78 to 500 uM measured immediately by nephelometric method; assay type: physicochemical; conditions: buffer, dose 0.78-500 µM
Method in brief: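 DMSO stocks prediluted in DMSO, then diluted 1:50 into PBS (2 % DMSO final) and read immediately by nephelometry at 0.78–500 μM; blank-corrected data fitted by segmental regression; quadruplicates from one stock.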

A2780 = experiment: Cytotoxicity against human A2780 cells assessed as reduction in cell viability incubated for 72 hrs by SRB assay; assay type: toxicity, cell-based
[8] = system: Mycobacterium intracellulare; experiment: Antibacterial activity against Mycobacterium intracellulare ATCC 35761 expressing tomato RFP assessed as bacterial growth inhibition incubated for 5 days in 7H9 medium by RFP fluorescence based broth microdilution method; assay type: functional; conditions: ATCC 35761, 120 h, time 5 day; method in brief: as §1
[9] = system: Mycobacteroides abscessus; experiment: Antibacterial activity against MMV688845-resistant Mycobacterium abscessus Bamboo 845R-2.1 harboring rpoB/beta subunit P473L mutation assessed as bacterial growth inhibition incubated for 3 days by optical density based analysis; assay type: functional; conditions: Bamboo 845R-2.1, 72 h, time 3 day
Method in brief: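 Tenfold-point twofold dilution series in 7H9, final DMSO 1 %. Final ranges typically 50–0.098 or 6.25–0.012 μM. Mid-log culture added to an initial OD₆₀₀ of 0.05 (5*10⁶ CFU/mL). Incubated 3 days at 37 °C with shaking at 110 rpm. Growth taken as OD₆₀₀ on day 3 minus day 0, as % of drug-free wells. MIC₉₀ read visually from the curves. Clarithromycin as control. Two biological replicates, averaged.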

[10] = system: Mycobacteroides abscessus; experiment: Bactericidal activity against Mycobacterium abscessus ATCC 19977 assessed as reduction in viable bacteria at 3.13 uM incubated for 4 days by microplate dilution assay relative to control; assay type: functional; conditions: time 4 day
Method in brief: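 After 4 days in the microplate dilution assay, 10 µl samples (undiluted or 1:100) were plated on 7H10 with glycerol, ADS and 400 µg/mL hygromycin. Colonies counted after 4 days at 37 °C. Done in triplicate. CFU/mL compared with the inoculum counted before incubation.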

[11] = as §2; assay type: toxicity, cell-based; conditions: mouse, NIH3T3 cells
HEK293 = experiment: Cytotoxicity against HEK293 cells assessed as reduction in cell viability incubated for 72 hrs by SRB assay; assay type: toxicity, cell-based, Homo sapiens
[12] = system: Mycobacteroides abscessus; experiment: Bactericidal activity against Mycobacterium abscessus ATCC 19977 assessed as reduction in viable bacteria at 6.25 uM incubated for 4 days by microplate dilution assay relative to control; assay type: functional; conditions: time 4 day

Row | Structure (SMILES) | EC50 (A-375) [µM] | EC50 (HT-29) [µM] | MIC90 [1] [µM] | EC50 (HeLa) [µM] | MIC50 [2] [µM] | MIC90 [2] [µM] | MIC90 [3] [µM] | EC50 (NIH3T3) [µM] | MIC50 [4] [µM] | MIC90 [4] [µM] | EC50 (MCF7) [µM] | MIC90 [5] [µM] | MIC90 [6] [µM] | Kinetic_solubility [7] [µM] | EC50 (A2780) [µM] | MIC90 [8] [µM] | MIC90 [9] [µM] | Activity [10] [%] | EC50 at 72 h [11] [µM] | EC50 (HEK293) [µM] | also measured
1 | O=C(N[C@H](Cc1cccs1)C(=O)Nc1ccccc1N1CCOCC1)c1cccs1 | > 30 | 29.8 | 1.56 (≈ 0.689 µg/mL) | > 30 | 12.5 (≈ 5.52 µg/mL) | > 100 | 12.5 (≈ 5.52 µg/mL) | 29 | 2.4 (≈ 1.06 µg/mL) | 9 (≈ 3.97 µg/mL) | > 30 | 6.25 (≈ 2.76 µg/mL) | 12.5 (≈ 5.52 µg/mL) | 41 | 29.5 | 1.56 (≈ 0.689 µg/mL) | – | – | – | – | –
2 | O=C(N[C@H](Cc1ccccc1)C(=O)Nc1ccccc1N1CC[S+]([O-])CC1)c1ccccc1F | > 30 | > 30 | – | > 30 | 0.78 (≈ 0.374 µg/mL) | 12.5 (≈ 5.99 µg/mL) | 3.13 (≈ 1.5 µg/mL) | – | 0.4 (≈ 0.192 µg/mL) | 2.1 (≈ 1.01 µg/mL) | > 30 | – | 6.25 (≈ 3 µg/mL) | 431 | > 30 | 0.1 (≈ 0.048 µg/mL) | 100 (≈ 48 µg/mL) | 81 | > 30 | > 30 | Activity [12]: 99%
3 | CC[C@H]1OC(=O)[C@H](C)[C@@H](O[C@H]2C[C@@](C)(OC)[C@@H](O)[C@H](C)O2)[C@H](C)[C@@H](O[C@@H]2O[C@H](C)C[C@H](N(C)C)[C@H]2O)[C@](C)(OC)C[C@@H](C)C(=O)[C@H](C)[C@@H](O)[C@]1(C)O [CLARITHROMYCIN] | – | – | – | – | – | – | – | – | – | – | – | – | – | – | – | – | 0.27 (≈ 0.202 µg/mL) | – | – | – | –
4 | O=C(N[C@H](Cc1ccccc1)C(=O)Nc1cc(F)ccc1N1CCS(=O)(=O)CC1)c1cccs1 | > 30 | > 30 | 1.56 (≈ 0.783 µg/mL) | > 30 | 0.39 (≈ 0.196 µg/mL) | 3.13 (≈ 1.57 µg/mL) | 3.13 (≈ 1.57 µg/mL) | 26.9 | 0.43 (≈ 0.216 µg/mL) | 6.5 (≈ 3.26 µg/mL) | 23.2 | 0.78 (≈ 0.391 µg/mL) | 6.25 (≈ 3.14 µg/mL) | 70 | 24 | 0.2 (≈ 0.1 µg/mL) | – | – | – | > 30 | –
5 | O=C(N[C@H](Cc1ccccc1)C(=O)Nc1cc(F)ccc1N1CCSCC1)c1ccccc1F | 29.4 | > 30 | 6.25 (≈ 3.01 µg/mL) | 28.3 | 3.13 (≈ 1.51 µg/mL) | 100 (≈ 48.2 µg/mL) | 25 (≈ 12 µg/mL) | 28.5 | 1.15 (≈ 0.554 µg/mL) | 12 (≈ 5.78 µg/mL) | > 30 | 1.56 (≈ 0.751 µg/mL) | 25 (≈ 12 µg/mL) | 31 | 28.3 | 0.78 (≈ 0.376 µg/mL) | – | – | – | – | –
6 | O=C(N[C@H](Cc1ccccc1)C(=O)Nc1ccccc1N1CCS(=O)(=O)CC1)c1cccs1 | > 30 | > 30 | 1.56 (≈ 0.754 µg/mL) | > 30 | 0.78 (≈ 0.377 µg/mL) | 6.25 (≈ 3.02 µg/mL) | 3.13 (≈ 1.51 µg/mL) | – | 0.24 (≈ 0.116 µg/mL) | 1.7 (≈ 0.822 µg/mL) | > 30 | 0.2 (≈ 0.0967 µg/mL) | 3.13 (≈ 1.51 µg/mL) | 62 | 23.6 | 0.1 (≈ 0.0484 µg/mL) | – | 95 | > 30 | > 30 | Activity [12]: 99%
